Source: ChEMBL document CHEMBL1157537 (J Med Chem, 2008)
Calls of active or inactive are those of the source. The calls are words filed in the database; no cut-off is given here.

Legend:
[1] = organism: Rattus norvegicus; assay: Progestational activity in estrone-treated ovariectomized rat assessed as effect on uterine epithelial cell height; assay type: functional, organism-based
Outline: (§1)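 Ovariectomized rats were treated with estrone, alone or combined with test progestin, and compared with vehicle and estrone-only groups. Endpoints were uterine epithelial cell height, vaginal epithelial thickness and mammary alveolar bud proliferation.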

[2] = target: T1, Progesterone receptor (Homo sapiens) (UniProt P06401); assay: Agonist activity at human progesterone receptor in human T47D cells assessed as alkaline phosphatase activity relative to progesterone; assay type: functional, cell-based
T1 sequence (whole entry): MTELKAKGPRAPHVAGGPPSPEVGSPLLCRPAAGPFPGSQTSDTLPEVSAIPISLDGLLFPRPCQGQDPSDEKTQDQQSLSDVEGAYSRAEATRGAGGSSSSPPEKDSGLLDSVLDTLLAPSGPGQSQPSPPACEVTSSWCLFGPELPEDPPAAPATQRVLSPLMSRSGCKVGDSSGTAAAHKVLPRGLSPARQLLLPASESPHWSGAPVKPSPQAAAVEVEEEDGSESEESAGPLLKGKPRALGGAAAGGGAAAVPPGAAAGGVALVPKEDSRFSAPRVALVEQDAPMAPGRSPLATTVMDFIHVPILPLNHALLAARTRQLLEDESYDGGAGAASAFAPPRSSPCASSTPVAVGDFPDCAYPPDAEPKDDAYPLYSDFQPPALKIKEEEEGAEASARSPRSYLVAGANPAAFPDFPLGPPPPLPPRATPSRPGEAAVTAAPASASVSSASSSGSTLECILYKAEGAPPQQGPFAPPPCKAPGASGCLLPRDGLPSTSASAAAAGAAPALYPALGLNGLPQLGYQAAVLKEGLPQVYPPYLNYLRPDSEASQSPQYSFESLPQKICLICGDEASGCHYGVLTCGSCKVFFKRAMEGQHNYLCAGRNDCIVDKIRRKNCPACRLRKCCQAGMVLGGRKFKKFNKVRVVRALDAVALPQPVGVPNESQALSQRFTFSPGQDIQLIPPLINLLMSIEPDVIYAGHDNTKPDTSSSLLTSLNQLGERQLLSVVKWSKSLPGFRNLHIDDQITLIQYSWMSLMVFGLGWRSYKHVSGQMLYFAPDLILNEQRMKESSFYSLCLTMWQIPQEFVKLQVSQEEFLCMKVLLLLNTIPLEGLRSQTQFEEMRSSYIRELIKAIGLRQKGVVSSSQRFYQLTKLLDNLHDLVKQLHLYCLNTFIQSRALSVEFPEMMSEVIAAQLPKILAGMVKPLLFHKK

[3] = organism: Rattus norvegicus; assay: Progestational activity in estrone-treated ovariectomized rat assessed as effect on vaginal epithelial thickness; assay type: functional, organism-based; outline: as §1
[4] = target: T2, Mineralocorticoid receptor (Homo sapiens) (UniProt P08235); assay: Antagonist activity at human mineralocorticoid receptor relative to aldosterone; assay type: functional
T2 sequence (whole entry): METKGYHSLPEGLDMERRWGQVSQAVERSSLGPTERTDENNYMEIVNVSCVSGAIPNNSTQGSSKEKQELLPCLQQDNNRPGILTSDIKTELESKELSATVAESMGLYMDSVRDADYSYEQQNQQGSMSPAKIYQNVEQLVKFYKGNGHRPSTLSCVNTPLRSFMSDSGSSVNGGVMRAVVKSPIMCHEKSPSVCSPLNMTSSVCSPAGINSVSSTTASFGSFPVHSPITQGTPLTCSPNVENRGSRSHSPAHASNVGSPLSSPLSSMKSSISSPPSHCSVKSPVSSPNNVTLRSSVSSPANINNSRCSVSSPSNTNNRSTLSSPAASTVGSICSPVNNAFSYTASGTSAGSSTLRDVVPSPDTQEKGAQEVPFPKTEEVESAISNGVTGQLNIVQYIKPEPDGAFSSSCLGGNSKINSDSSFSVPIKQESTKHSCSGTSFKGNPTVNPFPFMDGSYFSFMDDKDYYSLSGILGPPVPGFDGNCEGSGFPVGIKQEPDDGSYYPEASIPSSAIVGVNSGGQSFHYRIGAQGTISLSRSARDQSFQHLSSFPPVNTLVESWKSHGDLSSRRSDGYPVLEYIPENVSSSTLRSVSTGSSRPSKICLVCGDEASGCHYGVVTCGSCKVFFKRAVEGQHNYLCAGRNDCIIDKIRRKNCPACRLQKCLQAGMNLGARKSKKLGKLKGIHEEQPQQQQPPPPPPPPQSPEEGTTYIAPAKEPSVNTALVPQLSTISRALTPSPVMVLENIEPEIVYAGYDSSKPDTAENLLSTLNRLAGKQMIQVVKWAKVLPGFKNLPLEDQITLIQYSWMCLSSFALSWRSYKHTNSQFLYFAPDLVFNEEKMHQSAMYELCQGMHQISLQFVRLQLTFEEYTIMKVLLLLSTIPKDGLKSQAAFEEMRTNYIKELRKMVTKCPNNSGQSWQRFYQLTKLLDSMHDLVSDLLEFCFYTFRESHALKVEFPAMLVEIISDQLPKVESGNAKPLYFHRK

[5] = target: T3, Glucocorticoid receptor (Homo sapiens) (UniProt P04150); assay: Antagonist activity at human glucocorticoid receptor relative to Dexamethasone; assay type: functional
T3 sequence (whole entry): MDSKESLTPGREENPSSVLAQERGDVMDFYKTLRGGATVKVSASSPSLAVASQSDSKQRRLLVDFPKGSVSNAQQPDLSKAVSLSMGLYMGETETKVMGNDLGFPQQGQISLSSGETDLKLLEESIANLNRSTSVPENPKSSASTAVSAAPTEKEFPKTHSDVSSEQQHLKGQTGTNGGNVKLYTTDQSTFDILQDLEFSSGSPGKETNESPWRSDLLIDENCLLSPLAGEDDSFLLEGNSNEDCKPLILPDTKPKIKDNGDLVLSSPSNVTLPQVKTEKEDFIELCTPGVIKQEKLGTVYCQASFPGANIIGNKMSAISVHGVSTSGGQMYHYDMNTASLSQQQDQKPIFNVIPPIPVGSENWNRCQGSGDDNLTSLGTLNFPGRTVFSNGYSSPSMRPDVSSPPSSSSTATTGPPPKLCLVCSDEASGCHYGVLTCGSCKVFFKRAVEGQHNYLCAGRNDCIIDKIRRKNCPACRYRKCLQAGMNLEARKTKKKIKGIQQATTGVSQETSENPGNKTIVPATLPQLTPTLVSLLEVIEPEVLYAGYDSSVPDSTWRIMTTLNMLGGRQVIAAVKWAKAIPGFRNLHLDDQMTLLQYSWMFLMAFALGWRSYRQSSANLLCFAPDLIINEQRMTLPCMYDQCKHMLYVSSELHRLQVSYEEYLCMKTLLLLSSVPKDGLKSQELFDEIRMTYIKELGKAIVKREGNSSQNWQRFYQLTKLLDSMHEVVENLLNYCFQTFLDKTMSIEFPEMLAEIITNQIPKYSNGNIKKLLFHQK

[6] = tested on: Rattus norvegicus; assay: Inhibition of ovulation in rat assessed as reduction in number of ova at 0.25 to 2.0 mg/kg, po for 5 days; assay type: functional, organism-based
Outline: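 Female rats (n = 6 per group) received vehicle or progestin for 5 days at 0.25, 1.0 or 2.0 mg/kg. The number of ova per rat and the number of rats ovulating were then determined.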

[7] = organism: Rattus norvegicus; assay: Progestational activity in estrone-treated ovariectomized rat assessed as reduction of breast alveolar bud proliferation; assay type: functional, organism-based; outline: as §1
[8] = target: T2, Mineralocorticoid receptor (Homo sapiens); assay: Agonist activity at human mineralocorticoid receptor relative to aldosterone; assay type: functional

In the case of `CC1=C[C@@H]([C@@H]2Oc3c(F)cc(F)cc3-c3ccc4c(c32)C(C)=CC(C)(C)N4)CCC1` (stereo in doubt; (-)-5c), the Activity [1] was “Active”, the Efficacy [2] was 55% and the Activity [3] was “Active”. For the same compound, the Efficacy [4] was 93%, the Efficacy [5] was 92% and the Activity [6] was “Active”. For the same compound, the Activity [7] was “Active” and the Efficacy [8] was 8%.
